Bioassay records: PubChem, several laboratories
Only some compounds are listed: those with a hit (about 4.1% of all), similar ones and a draw of the others.
TAG inh – inhibitors of triacylglycerol accumulation. H9c2 cells, Nile Red lipid (TAG) fluorescence; cells loaded with 200 µM oleic acid. inhibition, % at 12.5 µM. 230,000 tested, 0.66% active. AID 651582;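 active = pattern-corrected inhibition of lipid staining of at least 50% with the nuclear-stain viability signal not falling by more than 50%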
TbMetRS inhib – Trypanosoma brucei MetRS inhibition; inhibition, % at 11.9 µM; purified T. brucei MetRS, ATP depletion, Kinase-Glo luminescence; 360,000 tested, 0.4% active; AID 624268;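 active = inhibition above a per-plate cutoff of the control wells' mean inhibition plus 3 SD, cut at about 5.5% in these data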
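Measured by: Kinase-Glo luciferase luminescence reporting remaining unconsumed ATP. Material: purified T. brucei MetRS enzyme. Doses: 11.9 µM compound single dose, 0.9% DMSO. Medium: HEPES buffer containing pyrophosphatase, BSA, spermine, DTT. Times: 15 min preincubation, 2 h reaction, all 25 °C. Reagent: methionine, ATP and bulk E. coli tRNA.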
AHR act – activates the human aryl hydrocarbon receptor; P35869; AHR-responsive luciferase reporter cells, luminescence; activation, % at 5 µM; 320,000 tested, 2.5% active; AID 2796; in the data active = activation above about 47%
Target sequence (P35869 whole entry, looked up): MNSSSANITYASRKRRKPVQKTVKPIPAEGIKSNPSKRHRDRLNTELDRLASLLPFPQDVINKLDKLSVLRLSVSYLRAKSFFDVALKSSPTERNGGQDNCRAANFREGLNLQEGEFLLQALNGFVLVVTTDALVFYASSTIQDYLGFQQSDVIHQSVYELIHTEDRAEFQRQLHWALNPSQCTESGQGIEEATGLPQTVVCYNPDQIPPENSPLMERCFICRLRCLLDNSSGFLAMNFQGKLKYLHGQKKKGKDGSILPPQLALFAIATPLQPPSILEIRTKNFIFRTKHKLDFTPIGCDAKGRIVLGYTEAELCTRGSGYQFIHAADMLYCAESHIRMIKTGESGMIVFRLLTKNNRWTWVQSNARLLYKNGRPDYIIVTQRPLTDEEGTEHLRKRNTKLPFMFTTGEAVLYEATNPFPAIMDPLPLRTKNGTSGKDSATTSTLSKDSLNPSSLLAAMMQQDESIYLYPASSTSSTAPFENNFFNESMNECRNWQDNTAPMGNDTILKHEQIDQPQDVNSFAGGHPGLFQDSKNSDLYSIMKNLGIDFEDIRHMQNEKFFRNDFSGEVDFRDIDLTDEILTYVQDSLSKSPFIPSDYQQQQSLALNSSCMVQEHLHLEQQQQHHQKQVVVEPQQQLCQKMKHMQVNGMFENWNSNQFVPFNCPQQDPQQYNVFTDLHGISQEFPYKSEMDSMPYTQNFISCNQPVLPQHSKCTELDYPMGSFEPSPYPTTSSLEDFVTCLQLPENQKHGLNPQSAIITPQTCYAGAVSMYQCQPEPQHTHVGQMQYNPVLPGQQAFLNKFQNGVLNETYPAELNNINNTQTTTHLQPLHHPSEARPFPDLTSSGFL
Efflux pump mplx – blocks antifungal efflux pumps in multiplex yeast assay. S. cerevisiae Candida pump triplex, Nile Red efflux. inhibition, % at 10 µM. 330,000 tested, 0.44% active. AID 485275;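 active = plate passing quality check with inhibition over a set limit, or well fluorescence over plate mean plus 4 SD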;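 also: Nile Red retained in pooled yeast measured as flow cytometry median fluorescence; higher means more Nile Red kept so more efflux inhibition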
SMARCA2 activ – increases SMARCA2 function in MMTV reporter cells | MG213 cells, MMTV-luciferase reporter, dexamethasone, overnight | activation, % at 9.1 µM | 370,000 tested, 1% active; in the data active = activation above about 7.8%
SMARCA2 act conf – SMARCA2 activation, confirmation screen; shares compounds with SMARCA2 activ; MG213 cells, MMTV-luciferase with dexamethasone, luminescence, overnight; MG213 cells expressing E1A, Rb sequestered; DMSO wells 0%, reference activator 100%; activation, % at 9.1 µM; 3,500 tested, 30% active; AID 652260;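 active = activation above its plate's cutoff, the mean activation of tested wells plus 3 SD, cut at about 7.9% in these data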
GAL4-VP16 Luc – counter-screen for SMARCA2 activators: GAL4-VP16 luciferase reporter activation | shares compounds with SMARCA2 activ | HEK293 GAL4-VP16 pG5luc reporter, luciferase luminescence; scaled: DMSO wells 0%, SAHA wells 100% | activation, % at 9.1 µM | 3,500 tested, 41% active | AID 686939;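 active = activation above the solvent-only control well mean plus 3 SD, averaged across control plates, cut at about 5.2% in these data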
A number is an active result; 0 = inactive; - = no result shown.

SMILES	TAG inh	TbMetRS inhib	AHR act	Efflux pump mplx	SMARCA2 activ	SMARCA2 act conf	GAL4-VP16 Luc
COc1cc(C)c(CN2CC=C(c3ccc(F)cc3)CC2)cc1C	0	0	0	0	0	-	-
COP(=O)(C(=O)Nc1ccccc1)C(CC(C)C)NC(=O)OCc1ccccc1 (stereo unspecified)	-	-	-	-	0	-	-
COc1cc2c(cc1OC)-c1c(OC)c(OC)cc3c1C(C2)N(C)CC3 (stereo unspecified)	-	0	0	0	0	-	-
CCOC(=O)[C@]12Cc3cc(C)ccc3[C@H]1N(C1CCCCC1)C(=O)c1cc(OC)ccc12	-	0	-	-	0	-	-
O=C(c1cc(S(=O)(=O)N2CCCCC2)ccc1F)N1CCC2(CC1)OCCO2	-	0	0	0	8.1	0	0
OC12ONC(c3ccccn3)C1N1CCC2CC1 (stereo unspecified)	-	0	0	0	10.0	0	0
CCC(NC(=O)OCc1ccccc1)P(=O)(Oc1ccccc1)Oc1ccccc1 (stereo unspecified)	-	-	-	-	0	-	-
Cc1ccccc1NC(=S)NC(NC(=O)CF)C(Cl)(Cl)Cl (stereo unspecified)	0	0	0	0	9.2	0	0
N#Cc1ccc(NC(=S)N2Cc3ccc(Br)cc3-n3nncc3C2)cc1	-	-	-	-	0	-	-
Clc1ccc(N2CCN(Cc3ccccc3Cl)CC2)cc1	-	0	0	0	8.2	0	0
O=c1[nH]c2cc(Cl)ccc2n1C1CCN(Cc2ccc(-c3nc4ccc(F)cc4nc3-c3ccccc3)cc2)CC1	-	-	-	-	0	-	-
O=c1[nH]c(=S)[nH]c(O)c1N=Nc1ccc(SC(F)F)cc1	0	0	0	0	11.1	12.0	10.0
NC(Cc1ccccc1)c1csc(Nc2ccccn2)n1 (stereo unspecified)	0	0	-	-	13.1	8.2	0
O=C(CNC(=O)OCc1ccccc1)NC(Cc1ccccc1)P(=O)(Oc1ccccc1)Oc1ccccc1 (stereo unspecified)	-	-	-	-	0	-	-
CN(C)C(=O)Oc1cccc(-c2cn3cc(Cl)ccc3n2)c1	-	0	0	0	26.3	17.5	6.3
COc1cc2c(cc1OC)-c1c3c(cc4c1[C@@H](C2)N(C)CC4)OCO3	53.0	0	54.9	0	11.4	14.9	0
CCC12CCN(CC3(O)CC3)C(Cc3ccc(O)cc31)C2(C)C (stereo unspecified)	-	-	-	-	0	-	-
Clc1ccc([C@H]2CC3CCC2N3)cn1 (stereo partly specified)	-	-	-	-	0	-	-
CN(C)P(=O)(C(Cl)=C(N1CCCCC1)N1CCCCC1)N(C)C	-	0	0	0	18.7	39.5	0
Clc1ccccc1CN1CCN(c2ccccc2)CC1	-	0	0	0	0	-	-
CCOC(=O)c1c(C)[nH]c(C(=O)C(C)N2CCCC2)c1C (stereo unspecified)	0	0	0	0	8.4	0	0
COc1ccc(CN2Cc3cc(-c4ccc(OC)cc4)ccc3-n3nncc3C2)cc1	-	0	-	-	8.0	0	0
O=c1[nH]c(=S)[nH]c(O)c1N=Nc1ccc(S(=O)(=O)N2CCc3ccccc32)cc1	-	0	0	0	14.4	11.5	0
Fc1cccc(F)c1-c1nc(-c2ccc(Cl)cc2)no1	0	0	72.6	0	8.2	13.2	0
Clc1cc(Cl)cc(CN2Cc3cc(Br)ccc3-n3nncc3C2)c1	-	-	-	-	0	-	-
SMILES	TAG inh	TbMetRS inhib	AHR act	Efflux pump mplx	SMARCA2 activ	SMARCA2 act conf	GAL4-VP16 Luc
CCCCCCC(=O)N/N=C/c1c(O)n(CCc2ccccc2)c(=O)[nH]c1=O	0	0	0	0	8.7	0	0
COc1ccc(NC(=S)NC(NC(=O)CF)C(Cl)(Cl)Cl)c([N+](=O)[O-])c1 (stereo unspecified)	-	0	0	0	0	-	-
COC(=O)C1C(c2ccc(F)cc2)CC2CCC1N2C (stereo unspecified)	-	-	-	-	0	-	-
CC(=O)N1c2ccccc2C(c2ccccc2)=NCC1C(=O)NCc1ccccc1 (stereo unspecified)	-	-	-	-	0	-	-
CCCCCN1C(=O)c2ccccc2[C@@]2(C(=O)OCC)Cc3cc(OC)ccc3[C@@H]12	-	0	-	-	0	-	-
COC(=O)C1C(OC(=O)c2ccccc2)CC2CCC1[N+]2(C)C (stereo unspecified)	-	-	-	-	0	-	-
CC1CCCN(CC(=O)c2ccc(Cl)c(Cl)c2)C1 (stereo unspecified)	0	0	0	0	0	-	-
CN/C=C(/Cl)P(=O)(OC(C)C)OC(C)C	0	0	0	0	8.0	0	0
COc1ccc(-n2c(-c3ccc(C)cc3)nc3ccccc3c2=O)cc1	0	0	0	0	0	-	-
COC(=O)C(O)(c1ccc(NC(=O)NC2CCCCC2)cc1)C(F)(F)F (stereo unspecified)	-	0	0	0	10.3	0	5.2
COc1cc2nc(CN3CC=C(c4ccccc4)CC3)[nH]c(=O)c2cc1OC	73.2	0	0	0	14.4	0	0
O=C(c1ccccc1F)N1CCC2(CC1)OCCO2	-	0	0	0	0	-	-
Cc1cc2c(cc1C)NP(=S)(c1ccccc1)N2	0	0	-	-	9.3	0	8.3
Cc1ccccc1CN1Cc2cnnn2-c2ccccc2C1C#N (stereo unspecified)	0	0	-	-	9.2	0	0
COc1ccc(-c2nc3ccccc3c(=O)o2)cc1	0	0	0	0	9.8	8.7	7.4
C[C@H](Cc1ccc(OCC(=O)O)cc1)NC[C@H](O)c1cccc(Cl)c1	-	-	-	-	0	-	-
